EP2 mod: EP2 receptor modulators, cAMP readout, primary screen, cell-based, HTRF cAMP, PGE2 stimulation; Prostaglandin E2 receptor EP2 subtype (Homo sapiens), P43116; EP2-expressing cells, cAMP HTRF FRET, PGE2 co-stimulation; induction, % at 25 µM; hit rate 0.83% among 260,000;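 active = compounds whose cAMP rise, as percent of the full-agonist control response, exceeds 60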;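 also: rat C6 glioma line stably carrying human EP2 under a CMV promoter; the protocol text gives 20 µM as final concentration; 100% = response of wells given 1 µM PGE2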
NPY-Y1 PAM-ag: NPY-Y1 receptor potentiators or agonists, primary screen, cell-based | Neuropeptide Y receptor type 1 (Homo sapiens), P25929 | NPY-Y1 expressing cells, potentiator/agonist activation | activation, % at 3.6 µM | hit rate 0.37% among 220,000; in the data active = activation above about 33%, passing the limit was not always enough;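 also: cells stimulated with NPY at EC10 then isoproterenol at EC100; 0% = low agonist plus stimulus and 100% = saturating agonist plus stimulus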
NPY-Y2 PAM-ag: NPY-Y2 potentiators or agonists, primary screen, cell-based; cells expressing NPY-Y2, potentiator/agonist read-out; Neuropeptide Y receptor type 2 (Homo sapiens), P49146; hit rate 0.45% among 220,000; activation, % at 3.6 µM; in the data active = activation above about 27%;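 also: cells stimulated with NPY near EC25 plus isoproterenol at EC100; 0% = vehicle plus submaximal agonist and 100% = vehicle plus saturating agonist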
Target sequence (P49146 whole entry, looked up): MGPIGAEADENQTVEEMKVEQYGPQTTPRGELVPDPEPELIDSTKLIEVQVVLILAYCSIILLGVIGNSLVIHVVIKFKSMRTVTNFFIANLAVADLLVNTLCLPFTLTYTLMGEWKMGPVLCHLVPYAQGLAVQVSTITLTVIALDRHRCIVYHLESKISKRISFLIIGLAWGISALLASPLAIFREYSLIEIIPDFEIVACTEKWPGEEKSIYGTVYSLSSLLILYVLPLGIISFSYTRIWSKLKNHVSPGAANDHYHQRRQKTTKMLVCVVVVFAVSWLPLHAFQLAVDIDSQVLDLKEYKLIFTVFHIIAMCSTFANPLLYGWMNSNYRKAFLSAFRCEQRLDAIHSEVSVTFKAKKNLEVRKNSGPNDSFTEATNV
NPY Y2 blocker: NPY-Y2 receptor antagonists, primary screen, cell-based; Neuropeptide Y receptor type 2 (Homo sapiens), P49146; NPY-Y2 expressing cells, antagonist mode; inhibition, % at 2.7 µM; hit rate 0.99% among 140,000; AID 793, 2007; in the data active = inhibition above about 17%;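 also: 0% = vehicle with agonist challenge and 100% = reference antagonist with challenge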
NPY Y1 blocker: NPY-Y1 receptor antagonists, primary screen, cell-based | inhibition, % at 3.6 µM | hit rate 1% among 200,000 | HEK293-CNG Y1 cells, membrane potential fluorescence; NPY at EC95, then isoproterenol;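 active = inhibition above the campaign mean inhibition of all tested compounds plus 3 SD, cut at about 20% in these data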;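 also: 0% = DMSO wells given NPY plus isoproterenol and 100% = isoproterenol alone without NPY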
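Test system: HEK293 cells co-expressing NPY Y1 receptor and cyclic-nucleotide gated channel; Also added: NPY (25 nM), isoproterenol (1 µM), Ro 20-1724 (25 µM); Compound dosing: one concentration, 3.6 µM, in 0.4% DMSO; Timing: dye 3 h, compound 60 min room temperature, stimulation 45 min; Technique: Membrane-potential fluorescent dye readout.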
PGE2 EP2 inh: human EP2 receptor antagonists, primary screen, TR-FRET cAMP, C6 glioma cells; Prostaglandin E2 receptor EP2 subtype (Homo sapiens), P43116; C6 glioma cells expressing human EP2; cells stimulated with saturating PGE2; inhibition, % at 25 µM; hit rate 0.52% among 260,000; AID 1422, 2008;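 active = percent inhibition above 40 after rounding to a whole number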;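 also: rat C6 glioma host cells with rolipram phosphodiesterase inhibitor present; the protocol text gives 20 µM as final concentration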
Active calls of the source: *; . = not tested or not shown. An excerpt weighted towards active compounds, which were near 2.8% of everything screened.

SMILES	EP2 mod	NPY-Y1 PAM-ag	NPY-Y2 PAM-ag	NPY Y2 blocker	NPY Y1 blocker	PGE2 EP2 inh
Cc1ccc(C(=O)Nn2cnnc2)cc1[N+](=O)[O-]	.	8	-15	18*	-1	9
Cc1c(C(=O)NCc2noc(-c3ccccc3)n2)oc2c(C)cccc12	-42	.	.	.	.	6
O=C(NC1CCCCC1)C(c1ccccc1)N(Cc1cccs1)C(=O)c1csnn1 (centres undefined)	8	.	.	.	.	9
CCCCOC(=O)CSCC(=O)N1N=C(c2cccs2)CC1c1ccc(F)cc1 (centres undefined)	37	2	-20	8	1	50*
COc1cc(-c2cn(S(=O)(=O)c3cccc4nsnc34)nc2N)cc(OC)c1OC	-24	-26	-9	18*	23*	0
O=C1CN=C(Nc2ccccc2F)N1c1ccc2c(c1)OCCO2	29	.	.	.	.	11
CC(C)c1ccc2c(c1)CC[C@@H]1[C@](C)(CN)CCC[C@@]21C	-6	.	.	.	.	90*
CC(NC(=O)c1cc(-c2ccc3c(c2)OCO3)nc2ccccc12)C(C)(C)C (centres undefined)	-12	-456	-119	151*	147*	7
Cc1ccc(NC(=O)C(C)NC(=O)C2OC3OC(C)(C)OC3C3OC(C)(C)OC23)cc1 (centres undefined)	-13	.	.	.	.	8
CCc1cc2ccc(C)cc2nc1SCC(=O)Nc1nccs1	60	.	.	.	.	14
NC(=O)c1nsc(C(=O)N(Cc2ccco2)C(C(=O)NC2CCCCC2)c2ccc(F)cc2)c1N (centres undefined)	-6	.	.	.	.	12
Cc1cc(N/N=C/c2ccccc2O)nc(-c2ccccc2O)n1	-57	9	0	-3	-3	60*
CCOC(=O)c1ccc(NC(=O)N2CCCC(c3nc4cc(C)c(C)cc4[nH]3)C2)cc1 (centres undefined)	-45	.	.	.	.	9
Cn1cnnc1SCC(=O)Nc1ccc(Cl)cn1	19	74*	71*	.	-12	7
CCN1CCN(C(C)C(=O)NCc2ccc(OC)cc2)CC1 (centres undefined)	-4	.	.	.	.	5
CCCc1nc2ccc([N+](=O)[O-])cc2[nH]1	-9	4	7	.	1	9
CSc1nc(Cc2ccccc2)nc2ccccc12	62*	1	-18	.	6	12
O=C(NCCNCCO)c1ccco1	-4	.	.	.	.	9
CC(=O)c1ccc(NC(=O)Nc2cccc(Cl)c2)cc1	-50	18	11	-1	-7	21
CCOC(=O)C1(C)/C(=N/Nc2ccc(Cl)cc2)C(=O)C(=O)N1c1ccccc1 (centres undefined)	61*	-10	12	-2	0	3
CC(C)(C)c1ccc(Oc2ccc(NC(=O)c3ccco3)cn2)cc1	-24	54*	58*	.	.	12
O=C(CNCC1CCCO1)Nc1ccccc1N1CCOCC1 (centres undefined)	12	42*	3	2	-1	1
c1ccc(CC2CCN(C(c3cccnc3)c3nnnn3C3CCCCC3)CC2)cc1 (centres undefined)	-18	.	.	.	.	15
COc1ccc2cc(CN(C(=O)Nc3ccc(Cl)cc3)C3CCCCC3)c(=O)[nH]c2c1	30	.	.	.	.	9
Cc1c2cc[n+](CCN3CCCCC3)cc2c(C)c2c1[nH]c1ccc(O)cc12	14	.	.	.	.	51*
SMILES	EP2 mod	NPY-Y1 PAM-ag	NPY-Y2 PAM-ag	NPY Y2 blocker	NPY Y1 blocker	PGE2 EP2 inh
N#Cc1c(NC(=O)C(F)(F)F)sc2c3c(=O)c4ccccc4c(=O)c=3oc3ccccc3c12	-6	.	.	.	.	42*
C[C@@H](Cn1nnc2ccccc21)NC(=O)Cn1cnc2ccccc2c1=O	-18	.	.	.	.	10
CC(=O)c1sc(C(C)(C)C)cc1NC(=O)c1ccccc1C(=O)O	77*	3	1	.	.	20
CCOc1ccc(NC(=O)C2CCCN(S(=O)(=O)c3ccc(C)cc3)C2)cc1 (centres undefined)	5	.	.	.	.	5
CCOc1ccc2c(c1)-c1c(ssc1=S)C(C)(C)N2	26	44*	45*	-10	-14	10
COc1cccc(-n2nc(C(=O)Nc3ccc4c(c3)OCO4)c3ccccc3c2=O)c1	-9	-19	-6	3	6	7
CC(CNCc1ccc2c(c1)OCO2)NCc1ccc2c(c1)OCO2 (centres undefined)	21	-37	-20	19*	24*	15
Cc1nc(N2CCCCC2)sc1C(=O)c1ccc(Cl)c([N+](=O)[O-])c1	-12	48*	47*	.	-11	7
C=CCOC(=O)C1=C(C)NC(C)=C(C(=O)OCC=C)C1c1cccc(OC)c1	36	.	.	.	.	12
Cc1cc(Cl)ccc1N=c1ssnc1Cl	-55	6	12	7	-2	76*
Cc1ccc(-c2noc(CSc3nnc(Cc4ccccc4)n3-c3ccc(Cl)cc3)n2)cc1	-12	-37	-35	25*	21*	0
COc1ccccc1NC(=S)Nc1cccc2cnccc12	7	66*	89*	-3	-14	13
COc1ccc(-c2cc(C(F)(F)F)nc(SCCC(=O)N(C)Cc3cnn(C)c3C)n2)cc1	-31	.	.	.	.	8
Cc1ccc(S(=O)(=O)N(Cc2ccc(Cl)cc2)c2ccccc2C(=O)NCc2ccco2)cc1	39	-110	-12	32*	29*	11
C=C(C)c1cccc(C(C)(C)NC(=O)N(Cc2ccccc2)Cc2ccco2)c1	43	-5	-9	28*	14	.
Cc1nc2cc(-c3cccs3)nn2c(NCCCN(C)C)c1C	-36	.	.	.	.	8
O=C(CSc1nc2ccccc2c(=O)n1Cc1ccco1)NCc1ccco1	21	4	6	7	7	3
CC(C)(C)OC(=O)CNC(=O)c1[nH]cnc1C(=O)N[C@@H](Cc1ccccc1)C(=O)OC(C)(C)C	20	.	.	.	.	18
CC(Oc1ccccc1)c1ccnn1S(=O)(=O)c1ccccc1 (centres undefined)	27	12	9	5	5	10
CCCN1C[C@H](NC(=O)C2CCOCC2)[C@@H](c2ccc(OC)cc2)C1	-14	.	.	.	.	7
CCOC(=O)/C(C#N)=C\c1cn(C)c2ccccc12	20	-5	1	.	4	7
Cc1ccc(S(=O)(=O)N=Nc2c(O)[nH]c3cc(O)c(C(=O)O)cc23)cc1	16	.	.	.	.	41*

Bioassay records as filed in PubChem BioAssay.
